Assay results taken from ChEMBL document CHEMBL1811802, “Synthesis and significant cytostatic activity of 7-hetaryl-7-deazaadenosines” (J Med Chem, 2011).
Blank lines part the entries; values can stand above or below the compound they belong to.

Tests used:
[1] = Cytostatic activity against human Hs578 cells after 5 days by SRB assay; assay type: functional; settings: Hs578, 120 h
Summary of the method: (§1)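 Cells seeded per line density, overnight at 37 °C; day-zero plate TCA-fixed. 5-fold serial dilutions added, 5-day incubation; TCA fixation, 0.057% SRB in 1% acetic acid 30 min, dye dissolved in 10 mM Tris pH 10.5, A500. Growth relative to day-zero and untreated; GIC50 from sigmoidal dose–response fit; mean of two independent experiments.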

PC-3 = test: Cytostatic activity against human PC3 cells after 5 days by SRB assay; assay type: functional; settings: PC-3, 120 h; summary of the method: as §1
NCI-H23 = test: Cytostatic activity against human NCI-H23 cells after 5 days by SRB assay; assay type: functional; settings: NCI-H23, 120 h; summary of the method: as §1
MT4 = test: Cytostatic activity against human MT4 cells after 5 days by SRB assay; assay type: functional; settings: MT4, 120 h
[2] = Cytotoxicity against human HeLaS3 cells after 3 days by XTT assay; assay type: functional, cell-based; settings: HeLa S3, 72 h
Summary of the method: (§2)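 Suspension-grown cell lines, 3-day compound incubation; viability read by XTT metabolic assay; IC50 averaged from four independent experiments.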

CCRF-CEM = test: Cytotoxicity against human CCRF-CEM cells after 3 days by XTT assay; assay type: functional, cell-based; settings: 72 h; summary of the method: as §2
HCT-116 = test: Cytostatic activity against human HCT116 cells after 5 days by SRB assay; assay type: functional; settings: HCT-116, 120 h; summary of the method: as §1
Adenosine kinase = Adenosine kinase (Homo sapiens, UniProt P55263); test: Inhibition of human ADK using [3H]-adenosine by scintillation counting
Adenosine kinase, sequence (P55263 whole entry): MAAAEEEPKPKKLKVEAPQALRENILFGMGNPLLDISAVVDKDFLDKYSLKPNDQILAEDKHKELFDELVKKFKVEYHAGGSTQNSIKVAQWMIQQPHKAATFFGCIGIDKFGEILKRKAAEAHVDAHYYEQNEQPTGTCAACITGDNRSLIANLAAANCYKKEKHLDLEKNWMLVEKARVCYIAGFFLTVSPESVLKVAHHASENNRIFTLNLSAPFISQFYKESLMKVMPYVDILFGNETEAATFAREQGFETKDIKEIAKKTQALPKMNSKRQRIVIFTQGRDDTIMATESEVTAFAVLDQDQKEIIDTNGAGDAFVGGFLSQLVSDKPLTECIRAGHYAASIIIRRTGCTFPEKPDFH

HL-60 = test: Cytotoxicity against human HL60 cells after 3 days by XTT assay; assay type: functional, cell-based; settings: HL-60, 72 h; summary of the method: as §2
BT-549 [3] = test: Cytotoxicity against human BT549 cells after 3 days by MTT assay; assay type: functional, cell-based; settings: BT-549, 72 h
L1210 = test: Cytotoxicity against mouse L1210 cells after 3 days by MTT assay; assay type: functional, cell-based; settings: L1210, 72 h
HPAC = test: Cytotoxicity against human HPAC cells after 3 days by MTT assay; assay type: functional, cell-based; settings: 72 h
EL4 = test: Cytotoxicity against mouse EL4 cells after 3 days by MTT assay; assay type: functional, cell-based; settings: EL4, 72 h
C6 = test: Cytotoxicity against rat C6 cells after 3 days by MTT assay; assay type: functional, cell-based; settings: C6, 72 h
[4] = Cytotoxicity against human U87MG cells after 3 days by MTT assay; assay type: functional, cell-based, U-87MG ATCC; settings: U-87 MG, 72 h
SK-MEL-2 = test: Cytotoxicity against human SK-MEL-2 cells after 3 days by MTT assay; assay type: functional, cell-based; settings: SK-MEL-2, 72 h
BJ = test: Cytotoxicity against human BJ cells after 3 days by MTT assay; assay type: cell-based; settings: 72 h
BV-173 = test: Cytotoxicity against human BV173 cells after 3 days by MTT assay; assay type: functional, cell-based; settings: BV-173, 72 h
CT26 = test: Cytotoxicity against mouse CT26 cells after 3 days by MTT assay; assay type: functional, cell-based; settings: CT26, 72 h
[5] = Cytotoxicity against mouse P388D1 cells after 3 days by MTT assay; assay type: functional, cell-based; settings: P388D1, 72 h
MCF7 = test: Cytotoxicity against human MCF7 cells after 3 days by MTT assay; assay type: functional, cell-based; settings: MCF7, 72 h
SK-OV-3 = test: Cytotoxicity against human SKOV3 cells after 3 days by MTT assay; assay type: functional, cell-based; settings: SK-OV-3, 72 h
MDA-MB-231 = test: Cytotoxicity against human MDA-MB-231 cells after 3 days by MTT assay; assay type: functional, cell-based; settings: MDA-MB-231, 72 h
[6] = Cytotoxicity against human CEM-DNR-bulk cells after 3 days by MTT assay; assay type: functional, cell-based; settings: 72 h
K562 [7] = test: Cytotoxicity against human K562 cells after 3 days by MTT assay; assay type: functional, cell-based; settings: K562, 72 h
HeLa = test: Cytotoxicity against human HeLa cells after 3 days by MTT assay; assay type: functional, cell-based; settings: 72 h
[8] = Cytotoxicity against human NCI-H146 cells after 3 days by MTT assay; assay type: functional, cell-based; settings: NCI-H146, 72 h
K562 [9] = test: Cytotoxicity against human paclitaxel resistant K562 cells after 3 days by MTT assay; assay type: functional, cell-based; settings: K562, 72 h
HT-29 = test: Cytotoxicity against human HT-29 cells after 3 days by MTT assay; assay type: functional, cell-based; settings: HT-29, 72 h
[10] = Cytotoxicity against human MES-SA cells after 3 days by MTT assay; assay type: functional, cell-based; settings: 72 h
LNCaP = test: Cytotoxicity against human LNCAP cells after 3 days by MTT assay; assay type: functional, cell-based; settings: 72 h
SK-N-AS = test: Cytotoxicity against human SK-N-AS cells after 3 days by MTT assay; assay type: functional, cell-based; settings: 72 h
[11] = Inhibition of RNA polymerase 2 in human HeLaScribe nuclear extracts after 1 hr; settings: read-out: IC50
Summary of the method: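 HeLaScribe nuclear extract transcription with CMV(+) template DNA, 3 mM MgCl2, 400 μM CTP/GTP/UTP, 25 μM [33P]ATP. Inhibitor preincubated 5 min at 30 °C, then 1 h at 30 °C. Products run on 6% urea–polyacrylamide gel; full-length transcript quantified; IC50 is 50% product decrease.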

A549 = test: Cytostatic activity against human A549 cells after 5 days by SRB assay; assay type: functional; settings: A549, 120 h; summary of the method: as §1
BT-549 [12] = test: Cytostatic activity against human BT549 cells after 5 days by SRB assay; assay type: functional; settings: BT-549, 120 h; summary of the method: as §1
DU-145 = test: Cytostatic activity against human DU145 cells after 5 days by SRB assay; assay type: functional; settings: DU-145, 120 h; summary of the method: as §1
HCT-15 = test: Cytostatic activity against human HCT15 cells after 5 days by SRB assay; assay type: functional; settings: HCT-15, 120 h; summary of the method: as §1

SMILES: Nc1ccn([C@@H]2O[C@H](CO)[C@@H](O)C2(F)F)c(=O)n1 [GEMCITABINE]
- IC50 (BT-549 [3]): 8 nM
- IC50 (L1210): 7 nM
- IC50 (HPAC): 73 nM
- IC50 (EL4): 7 nM
- IC50 (C6): 504 nM
- IC50 [4]: 1490 nM
- IC50 (SK-MEL-2): 7110 nM
- IC50 (BJ): 9880 nM
- IC50 (BV-173): 1 nM
- IC50 (CT26): 6 nM
- IC50 [5]: 19 nM
- IC50 (MCF7): 149 nM
- IC50 (SK-OV-3): > 10000 nM
- IC50 (MDA-MB-231): 245 nM
- IC50 [6]: 22 nM
- IC50 (K562 [7]): 718 nM
- IC50 (HeLa): 4120 nM
- IC50 [8]: 2780 nM
- IC50 (K562 [9]): 6 nM
- IC50 (HT-29): 1530 nM
- IC50 [10]: 5 nM
- IC50 (LNCaP): 512 nM
- IC50 (SK-N-AS): 1100 nM

SMILES: Nc1ncnc2c1c(-c1cccs1)cn2[C@@H]1O[C@H](COP(=O)(O)OP(=O)(O)OP(=O)(O)O)[C@@H](O)[C@H]1O
- IC50 [11]: 54000 nM

SMILES: COc1cccc2c1C(=O)c1c(O)c3c(c(O)c1C2=O)C[C@@](O)(C(=O)CO)C[C@@H]3O[C@H]1C[C@H](N)[C@H](O)[C@H](C)O1 [DOXORUBICIN]
- GI50 [1]: 6 nM
- GI50 (PC-3): 21 nM
- GI50 (NCI-H23): 5 nM
- GI50 (HCT-116): 11 nM
- GI50 (A549): 16 nM
- GI50 (BT-549 [12]): 10 nM

SMILES: C#Cc1cn([C@@H]2O[C@H](CO)[C@@H](O)[C@H]2O)c2ncnc(N)c12
- GI50 [1]: 1 nM
- GI50 (PC-3): 11 nM
- GI50 (NCI-H23): 1 nM
- GI50 (MT4): 1 nM
- IC50 [2]: 20 nM
- IC50 (CCRF-CEM): 10 nM
- GI50 (HCT-116): 2 nM
- IC50 (Adenosine kinase): 200 nM
- IC50 (HL-60): 90 nM

SMILES: Nc1ncnc2c1ccn2[C@@H]1O[C@H](CO)[C@@H](O)[C@H]1O [TUBERCIDIN]
- GI50 [1]: 98 nM
- GI50 (PC-3): 48 nM
- GI50 (NCI-H23): 11 nM
- GI50 (MT4): 21 nM
- GI50 (HCT-15): 11 nM
- GI50 (DU-145): 18 nM
- GI50 (HCT-116): 1 nM
- GI50 (A549): 1 nM

SMILES: Nc1nc(Cl)nc2c1ncn2[C@@H]1O[C@H](CO)[C@@H](O)[C@@H]1F [CLOFARABINE]
- GI50 [1]: 1240 nM
- GI50 (PC-3): 63 nM
- GI50 (NCI-H23): 40 nM
- GI50 (MT4): 51 nM
- GI50 (HCT-15): 180 nM
- GI50 (DU-145): 125 nM
- GI50 (HCT-116): 106 nM
- GI50 (A549): 86 nM
- GI50 (BT-549 [12]): 65 nM

Continued, in another order:

- GI50 (PC-3): 15 nM
- GI50 (NCI-H23): 35 nM
- GI50 (HCT-116): 18 nM
- IC50 (Adenosine kinase): > 10000 nM
SMILES: Nc1ncnc2c1c(-c1cc[nH]n1)cn2[C@@H]1O[C@H](CO)[C@@H](O)[C@H]1O
- GI50 [1]: 8 nM
- GI50 (MT4): 18 nM
- IC50 [2]: 690 nM
- IC50 (CCRF-CEM): 130 nM
- IC50 (HL-60): > 20000 nM

- GI50 (NCI-H23): 390 nM
- GI50 (DU-145): 1870 nM
- GI50 (HCT-116): 1290 nM
- IC50 (Adenosine kinase): > 10000 nM
SMILES: CSc1ccc(-c2cn([C@@H]3O[C@H](CO)[C@@H](O)[C@H]3O)c3ncnc(N)c23)cc1
- GI50 [1]: 1970 nM
- GI50 (MT4): 4400 nM
- IC50 [2]: > 10000 nM
- IC50 (CCRF-CEM): > 10000 nM
- IC50 (HL-60): > 10000 nM

- GI50 (NCI-H23): 5350 nM
- GI50 (DU-145): 1050 nM
- GI50 (HCT-116): 5670 nM
- IC50 (Adenosine kinase): > 5000 nM
SMILES: Nc1ncnc2c1c(-c1ccc3ccccc3c1)cn2[C@@H]1O[C@H](CO)[C@@H](O)[C@H]1O
- GI50 [1]: 2160 nM
- IC50 [2]: > 10000 nM
- IC50 (CCRF-CEM): > 10000 nM
- IC50 (HL-60): > 10000 nM

- GI50 (PC-3): 6290 nM
- GI50 (NCI-H23): 5400 nM
- GI50 (HCT-116): 3740 nM
- GI50 (A549): 7020 nM
- IC50 (Adenosine kinase): > 10000 nM
- GI50 (BT-549 [12]): > 10000 nM
SMILES: Nc1ncnc2c1c(-c1cc3ccccc3o1)cn2[C@@H]1O[C@H](CO)[C@@H](O)[C@H]1O
- GI50 [1]: 6730 nM
- GI50 (MT4): 4800 nM
- IC50 [2]: > 10000 nM
- IC50 (CCRF-CEM): 3950 nM
- IC50 (HL-60): > 10000 nM

- GI50 (PC-3): 2 nM
- GI50 (NCI-H23): 2 nM
- GI50 (HCT-116): 3 nM
- IC50 (Adenosine kinase): > 10000 nM
SMILES: Nc1ncnc2c1c(-c1c[nH]cn1)cn2[C@@H]1O[C@H](CO)[C@@H](O)[C@H]1O
- GI50 [1]: 2 nM
- GI50 (MT4): 28 nM
- IC50 [2]: 70 nM
- IC50 (CCRF-CEM): 70 nM
- IC50 (HL-60): 130 nM
